Assay [1] deals with Hepacivirus hominis. Description: Inhibition of HCV NS3/4A protease at 50 ug/ml after 30 mins. A digest of the protocol:
(§1)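 Recombinant HCV NS3/4A protease, freshly diluted to 0.5 µg/mL, was combined with test compound in DMSO. The reaction was started with FRET peptide substrate Ac-Asp-Glu-Asp(EDANS)-Glu-Glu-Abu-ψ-[COO]Ala-Ser-Lys(DABCYL)-NH2, diluted 100-fold from a DMSO stock. After 30 min at room temperature (28 °C), fluorescence was read at […]. % inhibition = 100×(Fvehicle−Fsample)/Fvehicle, with both values corrected by subtracting the substrate control.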

The nature of assay [2]: Inhibition of HCV NS3/4A protease after 30 mins. On the set-up: species or system Hepacivirus hominis. Summed up:
as §1

Assay [3] concerns Hepacivirus hominis. Description: Inhibition of HCV NS3/4A protease at 100 ug/ml after 30 mins. A digest of the protocol:
as §1

Assay [4] has as its system Hepacivirus hominis. The assay can be described thus: Inhibition of HCV NS3/4A protease at 10 ug/ml after 30 mins. A digest of the protocol:
as §1

Molecules are shown by their SMILES. ≈ marks a conversion by molar mass, not a printed value.

As a reminder, the inhibition is the change of the read-out against control, counted positive when it falls. Usually IC50 stands for the concentration that inhibits the measured activity by half. Regarding `O=C(COc1ccc(/C=C/C(=O)c2c[nH]c3ccccc23)cc1)N[C@@H](Cc1c[nH]c2ccccc12)C(=O)O`, the inhibition in assay [1] was determined as 67.2%; in assay [3], 82.9%; in assay [4], 44.5%. In addition, the IC50 in assay [2] stood at 19 µg/mL (≈ 37.4 µM).
`N#Cc1cncnc1NC(=O)COc1ccc(/C=C/C(=O)c2c[nH]c3ccccc23)cc1`: the figures for the inhibition in assay [1] and in assay [3] were 29.4% and 58.4%, respectively. The IC50 in assay [2] was > 100 µg/mL.
For `O=C(COc1ccc(/C=C/C(=O)c2c[nH]c3ccccc23)cc1)N[C@@H](Cc1ccc(O)cc1)C(=O)O`, the results for the inhibition in assay [1], in assay [3] and in assay [4] were 81.2%, 83.9% and 49.5%, respectively. The same molecule showed an IC50 in assay [2] of 12 µg/mL (≈ 24.8 µM).
As for `O=C(COc1ccc(/C=C/C(=O)c2c[nH]c3ccccc23)cc1)Nc1ccc(C(=O)c2ccccc2C(=O)O)cc1`, the inhibition came out at 72% in assay [1], 80.9% in assay [3] and 40.1% in assay [4]. Moreover, the IC50 in assay [2] is 19 µg/mL (≈ 34.9 µM).
As for `O=C(O)COc1ccc(/C=C/C(=O)c2c[nH]c3ccccc23)cc1`, the inhibition was 22.9% in assay [1] and 51.8% in assay [3]. For the same molecule, the 50% inhibitory concentration (IC50) in assay [2] was > 100 µg/mL.
On to `CC(=O)OCCC/C(=C1/SC(=S)N(CC(=O)O)C1=O)c1ccc(Br)cc1`, for which the IC50 in assay [2] came out at 6.4 µg/mL (≈ 14 µM).
Regarding `O=C(COc1ccc(/C=C/C(=O)c2c[nH]c3ccccc23)cc1)N[C@@H](Cc1ccccc1)C(=O)O`, the inhibition in assay [1] was determined as 82.4%; in assay [3], 84.7%; in assay [4], 53.7%. Further, in assay [2], the IC50 is 9 µg/mL (≈ 19.2 µM).
The matching figures for `O=C(COc1ccc(/C=C/C(=O)c2c[nH]c3ccccc23)cc1)N[C@@H](Cc1c[nH]cn1)C(=O)O`: 48.5%, 78.7%, 36.4% and 21 µg/mL (≈ 45.8 µM).
In the case of `CC(C)C[C@H](NC(=O)C1(Cc2ccsc2C(=O)O)Cc2ccccc2N1)C(=O)NC(CC(F)F)C(=O)C(=O)O` (some centres not stated), the IC50 in assay [2] turned out to be 0.4 µg/mL (≈ 0.707 µM).
As to `O=C(COc1ccc(/C=C/C(=O)c2c[nH]c3ccccc23)cc1)Nc1ncncc1C(=O)O`, the inhibition in assay [1] is 57.2%; in assay [3], 73.7%; in assay [4], 22.4%. In assay [2], the IC50 was 29 µg/mL (≈ 65.5 µM).
